According to PubChem BioAssay:
Some of the results follow. Unmarked numbers belong to inactive results. Calls of active or inactive are those of the source.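 Rule for the calls, unless noted: active = mean percent activation of the reporter above a cutoff set as the average over tested compounds plus their standard deviation; inactive = the rest.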

How the values were obtained:
[1] = target: Oxysterols receptor LXR-beta (Homo sapiens) (UniProt P55055); test: LXR agonists, Gal4 luciferase reporter, confirmation, counter-screen for hcDAF-12 agonist project, cell-based, luminescence, HEK293, H. contortus campaign (AID 743027); conditions: HEK293 Gal4-LXR tk-luc reporter, 24 h, at 6.8 µM, active compounds read high, normalized: DMSO 0%, positive control 100%
Chain of Oxysterols receptor LXR-beta (Homo sapiens) (P55055 whole entry, looked up, the tested form may be a part): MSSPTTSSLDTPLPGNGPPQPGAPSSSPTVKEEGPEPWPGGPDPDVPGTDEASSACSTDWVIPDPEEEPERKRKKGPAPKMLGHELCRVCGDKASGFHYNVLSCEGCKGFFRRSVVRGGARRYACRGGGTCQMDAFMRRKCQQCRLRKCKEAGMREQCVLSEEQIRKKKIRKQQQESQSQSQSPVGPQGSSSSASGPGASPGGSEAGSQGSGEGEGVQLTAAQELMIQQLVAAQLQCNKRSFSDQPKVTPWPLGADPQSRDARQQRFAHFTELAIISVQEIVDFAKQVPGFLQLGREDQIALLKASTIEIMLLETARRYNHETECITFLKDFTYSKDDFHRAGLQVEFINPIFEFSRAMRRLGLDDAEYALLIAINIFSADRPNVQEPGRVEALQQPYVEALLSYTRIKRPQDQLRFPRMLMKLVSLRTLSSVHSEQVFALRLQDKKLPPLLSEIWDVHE
Outline: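 Material: HEK293 Gal4-LXR luciferase reporter cells. Dosing: one nominal 6.8 µM dose, 0.68% DMSO. Schedule: one-day compound treatment at 37 °C. Technique: luciferase luminescence read with One-Glo reagent. Measure: % activation. Benchmarks: DMSO low control, positive-control high control. Replicates: triplicate wells per compound.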

[2] = tested on: Nuclear hormone receptor DAF-12 (Haemonchus contortus); test: H. contortus DAF-12 receptor agonists, confirmation, cell-based, luminescence, HEK293, lit1-tk-luc, triplicate (AID 743032;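 active = mean activation across triplicate tests above the threshold derived from the earlier primary screen, cut at about 5.5% in these data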;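 note: 0% = DMSO only wells and 100% = 3 µM Δ7-dafachronic acid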); conditions: HEK293 hcDAF-12 lit1-tk-luc reporter, at 6.8 µM, active compounds read high, % of Δ7-dafachronic acid response
[3] = tested on: DAF-12 nuclear receptor (Heterodera glycines), GAL4-LBD fusion; test: H. glycines DAF-12 receptor agonists, confirmation, cell-based, luminescence, HEK293, GAL4-LBD fusion (AID 743050;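 active = mean activation over triplicate wells above the hit cutoff derived from the earlier primary screen, cut at about 11% in these data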;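 note: 0% = DMSO low control and 100% = 2 mM sodium butyrate high control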); conditions: HEK293 GAL4-hgDAF12 luciferase reporter, agonist mode; at 6.8 µM; active compounds read high; percent of butyrate response
[4] = target: Oxysterols receptor LXR-beta (Homo sapiens) (UniProt P55055); test: LXR agonists, Gal4 luciferase reporter, confirmation, counter-screen for hgDAF-12 agonist project, cell-based, luminescence, HEK293, H. glycines campaign (AID 743051;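 active = mean activation of the triplicate above a set limit carried over from the primary screen, none filed active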); conditions: 24 h, at 6.8 µM, active compounds read high
Outline: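 Test system: HEK293 cells with Gal4-LXR and tk-luc reporter | Incubation: 24 h exposure, 37 °C | Signal: One-Glo luminescence after 15 min | Measure: % activation versus DMSO and positive controls | Benchmarks: DMSO low control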

SMILES	activation [1] [%]	activation [2]	activation [3]	activation [4] [%]
CC(=O)N1C(=O)/C(=C2\SC(=S)N(NC(=O)c3ccc(O)cc3)C2=O)c2ccccc21	-0.17	1.25%	–	–
Cc1ccc(NN=Nc2nc3c([nH]2)c(=O)n(C)c(=O)n3C)cc1	-0.08	3.07%	–	–
COc1ccc(OCc2cc(C(=O)N3CCCC3)no2)c2ccccc12	0.67	8.88% (active)	–	–
O=C(N/N=C\C1CC=CCC1)c1ccc(Br)o1 (stereo not given)	-0.16	0.29%	–	–
c1ccc(-c2cc(-c3ccccc3)[nH]n2)cc1	1.43	15.7% (active)	–	–
COc1ccc(-c2cn3ccc(C)cc3n2)cc1	1.71	9.09% (active)	–	–
OC(COc1ccc2ccccc2c1)CN1CCOCC1 (stereo not given)	0.33	8.99% (active)	–	–
COc1ccc(-c2c3c(=O)n(C)c(=O)n(C)c3cn2-c2cccc(OC)c2)cc1	-0.23	3.87%	–	–
O=c1[nH]c(CCl)nc2cc(-c3ccc(Cl)cc3)sc12	0.52	1.27%	–	–
O=C(NC1CCCCC1)C(c1cc2ccccc2o1)n1c(=O)c(-c2ccco2)nc2ccccc21 (stereo not given)	0.03	5.1%	–	–
Cn1ccnc1SCC(=O)Nc1ccc2c(c1)OCCO2	0.85	2.69%	–	–
COc1ccc(C2CC(c3cccs3)=Nc3ccccc3S2)cc1OC (stereo not given)	-0.03	2.78%	–	–
CC(C)c1ccc(C=NNc2ccc([N+](=O)[O-])cn2)cc1	1.84	12% (active)	–	–
Cc1c(C=O)c2ccccc2n1CC(=O)O	-0.12	1.56%	–	–
Cn1c(=O)c(C(=O)Nc2ncccn2)c(O)c2ccccc21	0.73	15.3% (active)	–	–
Cc1cc(O)c(C(=O)/C=C/c2c(F)c(F)c(F)c(F)c2F)c(=O)o1	-0.23	-1.06%	–	–
O=C(Nc1ccc(Cl)cc1)C1c2cccc[n+]2CC(=O)N1Cc1ccc2c(c1)OCO2 (stereo not given)	-0.2	2.78%	–	–
Nc1ccc2[nH]c(=S)sc2c1	0.01	2.92%	–	–
O=[N+]([O-])c1ccc2oc(-c3cccc(O)c3)nc2c1	1.82	20% (active)	–	–
N[C@@H](Cc1ccccc1)C(=O)N1CCC(C(=O)NCC(=O)Nc2ccc(F)cc2)CC1	-0.2	0.19%	–	–
NC(=O)c1c(NC(=O)c2ccccc2)sc2c1CCCC2	1.21	13.6% (active)	–	–
C/C(=N/NC(=O)c1ccc(Br)o1)c1ccc(C)o1	-0.01	4.27%	–	–
CCS(=O)(=O)c1cc([N+](=O)[O-])c(Sc2ccccc2N)s1	0.38	7.39% (active)	–	–
Cc1cnc(NC(=O)c2ccc(Cl)nc2)s1	0.78	11.4% (active)	–	–
Clc1ccc(-c2cc(-c3ccccn3)on2)c(Cl)c1	1.95	12.6% (active)	–	–
CCn1cc(CN2CCN(CC(C)(C)C)C(CCO)C2)c2ccccc21 (stereo not given)	-0.12	3.73%	–	–
CCc1ccc(NC(=O)N2CCc3ccccc3C2)cc1	0.65	7.24% (active)	–	–

SMILES	activation [1] [%]	activation [2]	activation [3]	activation [4] [%]
Cc1ccc(C(=O)O/N=C(\N)c2ccccn2)cc1Cl	1.52	4.81%	–	–
COc1ccc(C(=O)Nc2sc(C)c(C)c2CN2CCOCC2)cc1	0.23	4.47%	–	–
COc1ccccc1OCC(=O)O/N=C(\N)c1ccccn1	0.86	5.68% (active)	–	–
COC(=O)C1=NN(c2ccccc2)C2C(=O)N(c3ccccc3OC)C(=O)C12 (stereo not given)	-0.15	-0.03%	–	–
CC(C)(C)OC(=O)N/N=C/c1ccc(C(=O)O)cc1	-0.15	0.76%	–	–
O=C(COc1cccc(Cl)c1)NCc1ccccc1	-0.12	0.38%	–	–
NC(=O)Nc1ccccc1C(=O)NCCc1ccccc1	0.34	4.12%	–	–
Clc1cccc(-c2nc3nc4ccccc4nc3n2Cc2ccco2)c1	0.26	5.41%	–	–
O=C(O)CN1c2cccc3cccc(c23)S1(=O)=O	-0.29	1.3%	–	–
Cc1ccc(S(=O)(=O)Nc2nc3ccccc3nc2N2CCc3ccccc3C2)cc1	0.14	8.94% (active)	–	–
Cc1cc(C)nc(Nc2n[nH]c(-c3ccccc3N)n2)n1	2.12	8.91% (active)	–	–
CCS(=O)(=O)N1Cc2ccccc2CC1C(=O)Nc1nc2ccc(F)cc2s1 (stereo not given)	0.39	6.53% (active)	–	–
CC(C)(C)NC(=O)C(c1ccncc1)N(C(=O)CNC(=O)c1ccco1)c1ccc2c(c1)OCO2 (stereo not given)	-0.43	-0.59%	–	–
Cc1c(C(=O)Nc2ccccn2)oc2ccc(Br)cc12	1.8	15.4% (active)	–	–
Cc1ccc2nc(-c3ccccc3)c(CC3CCCCC3)n2c1	0.85	9.61% (active)	–	–
Cc1nn(CCOc2ccccc2)c(=O)n1-c1ccccc1F	0.49	5.42%	–	–
COc1ccccc1OCc1nc2ccccc2s1	1.64	17.7% (active)	–	–
NS(=O)(=O)c1ccc2nc(NC(=O)CS(=O)(=O)c3ccc(F)cc3)sc2c1	-0.28	3.34%	–	–
CN1CCc2ccccc2C1Cc1ccccc1NC(=O)c1sc2ccccc2c1Cl (stereo not given)	-0.05	1.76%	–	–
C(=N\Nc1ccc2ccccc2n1)/c1ccc2c(c1)OCO2	1.28	4.85%	–	–
CCCCN(C)C(=O)c1ccc2c(c1)N(CC)C(=O)c1ccccc1S2(=O)=O	-0.28	0.81%	–	–
COc1ccccc1C(=O)NCc1nnc(SC(C)C(=O)Nc2nccs2)n1C (stereo not given)	-0.14	4.95%	–	–
Cc1cccc(C(=O)N2CCc3c([nH]c4ccccc34)C2CC(C)C)n1 (stereo not given)	0.01	6.29% (active)	–	–
Fc1ccc2nc(Nc3nc4c(s3)CCCC4)sc2c1	1.24	11.5% (active)	–	–
O=C(Oc1ccc([N+](=O)[O-])cc1)c1ccc2ccccc2n1	-0.2	4.02%	–	–
Cc1cccnc1NC(=O)Cn1c(=O)oc2ccccc21	-0.23	1.31%	–	–
CCOc1ccc(C2c3[nH]c4ccccc4c3CCN2Cc2cn(CC)nc2C)cc1 (stereo not given)	-0.18	3.63%	–	–

SMILES	activation [1] [%]	activation [2]	activation [3]	activation [4] [%]
Cc1nc2cc(NC(=O)Nc3cccc(F)c3)ccc2n1C	1.98	11.2% (active)	–	–
O=C(O)c1[nH]c2ccccc2c1C(c1cccc(O)c1)c1c(C(=O)O)[nH]c2ccccc12	-0.02	4.41%	–	–
CC(C)C(=O)Nc1ccc2c(c1)oc1ccccc12	0.52	5.43%	–	–
NNC(=O)C1CCCn2c1nc1sc3c(c1c2=O)CCCC3 (stereo not given)	-0.2	4.24%	–	–
O=C(/C=C/c1cnc2ccccc2n1)NC1CCCCCC1	0.79	4.58%	–	–
Cc1cccc(-c2nc3ccccc3c(=O)n2NC(=O)Cc2ccc(Cl)cc2)c1	-0.04	0.97%	–	–
C/C(=N/NC(=S)Nc1ccccc1)c1ccc2c(c1)OCO2	0.01	0.89%	–	–
Cc1cccc(Nc2nc(-c3ccccc3)cs2)n1	1.85	16% (active)	–	–
CNc1nc(Nc2ccc(C)c(Cl)c2)nc(N)c1[N+](=O)[O-]	0.77	10.9% (active)	–	–
Cc1ccc2cc(/C=N/Nc3ccc(C(=O)O)cc3)c(Cl)nc2c1	0.97	8.18% (active)	–	–
COc1cc2ccccc2cc1C(=O)Nc1ccccc1C	0.82	9.11% (active)	–	–
Nc1ccccc1/C=N\N=C/c1ccccc1N	1.76	12.4% (active)	–	–
COc1ccccc1-c1nnc(NC(=O)c2ccc3ncsc3c2)o1	0.28	10.3% (active)	–	–
NS(=O)(=O)c1ccccc1NC(=O)c1c(O)c2ccccc2[nH]c1=O	1.36	9.27% (active)	–	–
O=C(CN1CCCCC1)NC(=O)Nc1ccccc1F	0.17	1.2%	–	–
Cc1ccc(OCc2nc3ccccc3n2C)cc1	1.32	5.18%	–	–
COc1ccc(Nc2nc(-c3ccccc3)cs2)cc1	1.88	18.8% (active)	–	–
COc1ccc(C(=O)C[n+]2ccc(C)cc2)cc1	-0.34	0.77%	–	–
COc1ccc(C2=NOC(COC(=O)c3ccc4ccccc4n3)C2)cc1 (stereo not given)	0.05	4.94%	–	–
CC(C#N)OC(=O)c1cccnc1SCC(=O)Nc1ccc2c(c1)OCO2 (stereo not given)	0.05	5.55%	–	–
Cc1ccc(-c2nc3ccccc3[nH]2)cc1N	2.07	10.4% (active)	–	–
O=C(CSC(=S)N1CCOCC1)c1ccccc1	1	5.12%	–	–
O=C(Cn1ccc([N+](=O)[O-])n1)NCc1cccs1	-0.27	1.71%	–	–
COc1ccc(CNC(=O)c2ccc3oc(C(C)C)nc3c2)cc1	0.72	2.54%	–	–
Clc1ccc(Nc2ccc3ccccc3n2)cc1	2.07	15% (active)	28.6% (active)	1.31
